Assay results taken from ChEMBL document CHEMBL3525907, “Studies on the metabolism and biological activity of the epimers of sulindac” (Drug Metab Dispos, 2011).
The source made the active and inactive calls. The calls are words filed in the database; no cut-off is given here.

What was measured:
[1] = Drug metabolism assessed as Escherichia coli MSRB-mediated reduced product formation; type: ADME
Zone of skin [2] = assay: Drug metabolism in Sprague-Dawley rat skin assessed as sulindac sulfone formation at 2 mg, ip after 0.5 to 4 hrs by HPLC analysis; settings: in vivo
Cytochrome P450 2B1 = Cytochrome P450 2B1 (Rattus norvegicus, UniProt P00176); assay: Drug metabolism assessed as rat recombinant CYP2B1-mediated sulindac sulfone formation measured per pmol of protein at 500 uM after 90 mins by HPLC analysis; type: ADME; settings: recombinant enzyme, 1.5 h
How it was run: (§1)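 Recombinant rat or human P450 Supersomes (some with cytochrome b5, variable reductase) incubated with (R)-sulindac at 500 μM or (S)-sulindac at 200 μM plus NADPH-regenerating system in 100 mM potassium phosphate pH 7.4 at 37°C, linear up to 90 min; acetonitrile stop; sulfone by C18 HPLC at 330 nm; ≥3 runs; pmol/pmol enzyme/h, mean ± S.E.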

Cytochrome P450 2C19 = Cytochrome P450 2C19 (Homo sapiens, UniProt P33261); assay: Drug metabolism assessed as human recombinant CYP2C19-mediated sulindac sulfone formation measured per pmol of protein at 500 uM after 90 mins by HPLC analysis; type: ADME; settings: recombinant enzyme, 1.5 h; how it was run: as §1
[3] = Activity of cytochrome P450 in human HepG2 cells assessed as enzyme-mediated drug metabolism at 125 uM preincubated for 2 to 24 hrs followed by compound-washout and fresh compound addition measured after 1 hr by HPLC analysis; type: ADME, cell-based; settings: hepg2, 1 h
How it was run: (§2)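 HepG2 cells in MEM/10% FBS grown to 80% confluence, pretreated 2–24 h with 125 μM (R)- or (S)-sulindac at 37°C, 5% CO2; washed with PBS, then 200 μM (R)- or (S)-sulindac in fresh medium for 1 h at 37°C; medium mixed with 3 volumes acetonitrile and analysed by HPLC for sulfone.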

[4] = target: T1, Methionine-R-sulfoxide reductase B1 (Rattus norvegicus, UniProt Q52KJ8); assay: Drug metabolism in rat liver G50 fraction assessed as MSRB1-mediated reduced product formation measured per mg of protein at 200 uM by HPLC analysis; type: ADME, tissue-based
T1 sequence (Q52KJ8 whole entry): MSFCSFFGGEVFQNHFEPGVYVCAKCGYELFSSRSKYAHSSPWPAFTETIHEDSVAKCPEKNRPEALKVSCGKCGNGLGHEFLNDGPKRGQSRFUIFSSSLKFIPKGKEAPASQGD
How it was run: (§3)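 Fractions from rat liver reductase purification (S-100, 30–70% ammonium sulfate cut, DEAE pool, G50 gel filtration) incubated with 200 μM (R)-sulindac in 100 mM Tris pH 7.4 with 15 mM DTT, 37°C, 100 μl; stopped with acetonitrile; sulindac sulfide quantified by C18 HPLC at 330 nm; specific activity as nmol product/mg protein/h.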

Cytochrome P450 2C8 = Cytochrome P450 2C8 (Homo sapiens, UniProt P10632); assay: Drug metabolism assessed as human recombinant CYP2C8-mediated sulindac sulfone formation measured per pmol of protein at 500 uM after 90 mins by HPLC analysis; type: ADME; settings: recombinant enzyme, 1.5 h; how it was run: as §1
Cytochrome P450 1B1 = Cytochrome P450 1B1 (Homo sapiens, UniProt Q16678); assay: Drug metabolism assessed as human recombinant CYP1B1-mediated sulindac sulfone formation measured per pmol of protein at 500 uM after 90 mins by HPLC analysis; type: ADME; settings: recombinant enzyme, 1.5 h; how it was run: as §1
[5] = target: Methionine-R-sulfoxide reductase B3 (Homo sapiens, UniProt Q8IXL7); assay: Drug metabolism assessed as human MSRB3-mediated reduced product formation; type: ADME
Cytochrome P450 2C9 = Cytochrome P450 2C9 (Homo sapiens, UniProt P11712); assay: Drug metabolism assessed as human recombinant CYP2C9-mediated sulindac sulfone formation measured per pmol of protein at 500 uM after 90 mins by HPLC analysis; type: ADME; settings: recombinant enzyme, 1.5 h; how it was run: as §1
MRC5 = assay: Cytoprotective activity in TBHP-induced human MRC5 cells at 500 uM incubated for 48 hrs prior to TBHP-challenge measured after 2 hrs; type: functional, cell-based
How it was run: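 Normal lung cells preincubated 48 h with 500 μM (R)- or (S)-sulindac or no drug, then challenged with TBHP; viability expressed as percent of cells not exposed to TBHP; mean and S.E. of five repeats; p < 0.05 versus no-drug controls.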

Liver [6] = assay: Drug metabolism in Sprague-Dawley rat liver assessed as sulindac sulfide formation at 2 mg, ip after 0.5 to 4 hrs by HPLC analysis; settings: in vivo
Plasma [7] = assay: Drug metabolism in Sprague-Dawley rat plasma assessed as sulindac sulfone formation at 2 mg, ip after 0.5 to 4 hrs by HPLC analysis; settings: in vivo
[8] = target: T1, Methionine-R-sulfoxide reductase B1; assay: Drug metabolism in rat liver ammonium sulfate fraction assessed as MSRB1-mediated reduced product formation measured per mg of protein at 200 uM by HPLC analysis; type: ADME, tissue-based
How it was run: (§4)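 Fractions (S-100, 30–70% ammonium sulfate cut) from rat liver purification; aliquots incubated with 200 μM (R)-sulindac or 200 μM DABS-R-Met(o) in 100 mM Tris pH 7.4 with 15 mM DTT or Trx system (1 mM NADPH, TrxB, TrxA), 37°C. Stopped with acetonitrile; C18 HPLC, sulindac sulfide at 330 nm, DABS-Met at 436 nm. Specific activity as nmol product/mg protein/h.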

[9] = target: Methionine-R-sulfoxide reductase B2, mitochondrial (Homo sapiens, UniProt Q9Y3D2); assay: Drug metabolism assessed as human MSRB2-mediated reduced product formation; type: ADME
Liver microsome [10] = assay: Drug metabolism in rat liver microsomes at […] after 60 mins by HPLC analysis; type: ADME; settings: 1 h
How it was run: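 Uninduced rat liver microsomes (100,000g pellet, washed), 20–80 μg protein, incubated with 20 nmol sulindac epimer in 100 μl 100 mM potassium phosphate pH 7.4 with NADPH-regenerating system (1.5 mM NADPH, 5 mM glucose 6-phosphate, G6PDH, 5 mM MgCl2), 60 min, 37°C. Stopped with 3 volumes acetonitrile; sulfone quantified by C18 HPLC. Six rat preparations.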

Plasma [11] = assay: Drug metabolism in Sprague-Dawley rat plasma assessed as sulindac sulfide formation at 2 mg, ip after 0.5 to 4 hrs by HPLC analysis; settings: in vivo
Cytochrome P450 1A2 [12] = target: Cytochrome P450 1A2 (Homo sapiens, UniProt P05177); assay: Drug metabolism assessed as human recombinant CYP1A2-mediated sulindac sulfone formation measured per pmol of protein at 500 uM after 90 mins by HPLC analysis; type: ADME; settings: recombinant enzyme, 1.5 h; how it was run: as §1
Cytochrome P450 1A1 = Cytochrome P450 1A1 (Rattus norvegicus, UniProt P00185); assay: Drug metabolism assessed as rat recombinant CYP1A1-mediated sulindac sulfone formation measured per pmol of protein at 500 uM after 90 mins by HPLC analysis; type: ADME; settings: recombinant enzyme, 1.5 h; how it was run: as §1
Liver microsome [13] = assay: Drug metabolism in rat liver microsomes assessed as sulindac sulfone formation at 200 µM after 60 mins by HPLC analysis in presence of NADPH; settings: 1 h
[14] = Drug metabolism in rat liver cytosolic fraction at 20 nM after 60 mins by HPLC analysis; type: ADME, tissue-based; settings: cytosol, 1 h
Cytochrome P450 1A2 [15] = target: Cytochrome P450 1A2 (Rattus norvegicus, UniProt P04799); assay: Drug metabolism assessed as rat recombinant CYP1A2-mediated sulindac sulfone formation measured per pmol of protein at 500 uM after 90 mins by HPLC analysis; type: ADME; settings: recombinant enzyme, 1.5 h; how it was run: as §1
Liver [16] = assay: Drug metabolism in Sprague-Dawley rat liver assessed as sulindac sulfone formation at 2 mg, ip after 0.5 to 4 hrs by HPLC analysis; settings: in vivo
Cytochrome P450 3A2 = Cytochrome P450 3A2 (Rattus norvegicus, UniProt P05183); assay: Drug metabolism assessed as rat recombinant CYP3A2-mediated sulindac sulfone formation measured per pmol of protein at 500 uM after 90 mins by HPLC analysis; type: ADME; settings: recombinant enzyme, 1.5 h; how it was run: as §1
[17] = target: T1, Methionine-R-sulfoxide reductase B1; assay: Drug metabolism in rat liver S100 fraction assessed as MSRB1-mediated reduced product formation measured per mg of protein at 200 uM by HPLC analysis; type: ADME, tissue-based; how it was run: as §4
Cytochrome P450 2D6 = Cytochrome P450 2D6 (Homo sapiens, UniProt P10635); assay: Drug metabolism assessed as human recombinant CYP2D6-mediated sulindac sulfone formation measured per pmol of protein at 500 uM after 90 mins by HPLC analysis; type: ADME; settings: recombinant enzyme, 1.5 h; how it was run: as §1
A549 = assay: Potentiation of TBHP-induced cytotoxicity in human A549 cells at 500 uM incubated for 48 hrs prior to TBHP-challenge measured after 2 hrs; type: functional, cell-based
[18] = Drug metabolism in human HepG2 cells assessed as induction of cytochrome P450-mediated sulindac sulfone formation at 125 uM preincubated for 2 to 24 hrs followed by compound-washout and fresh compound addition measured after 1 hr by HPLC analysis; type: ADME, cell-based; settings: hepg2, 1 h; how it was run: as §2
Zone of skin [19] = assay: Drug metabolism in Sprague-Dawley rat skin assessed as sulindac sulfide formation at 2 mg, ip after 0.5 to 4 hrs by HPLC analysis; settings: in vivo
[20] = target: T1, Methionine-R-sulfoxide reductase B1; assay: Drug metabolism in rat liver DEAE fraction assessed as MSRB1-mediated reduced product formation measured per mg of protein at 200 uM by HPLC analysis; type: ADME, tissue-based; how it was run: as §3
Cytochrome P450 3A4 = Cytochrome P450 3A4 (Homo sapiens, UniProt P08684); assay: Drug metabolism assessed as human recombinant CYP3A4-mediated sulindac sulfone formation measured per pmol of protein at 500 uM after 90 mins by HPLC analysis; type: ADME; settings: recombinant enzyme, 1.5 h; how it was run: as §1
[21] = target: T1, Methionine-R-sulfoxide reductase B1; assay: Activity of MSRB1 in rat liver S100 fraction assessed as enzyme-mediated drug metabolism measured per mg of protein at 200 uM by HPLC analysis; type: ADME; how it was run: as §3
[22] = target: T1, Methionine-R-sulfoxide reductase B1; assay: Activity of MSRB1 in rat liver DEAE fraction assessed as enzyme-mediated drug metabolism measured per mg of protein at 200 uM by HPLC analysis; type: ADME; how it was run: as §3
[23] = target: T1, Methionine-R-sulfoxide reductase B1; assay: Activity of MSRB1 in rat liver G50 fraction assessed as enzyme-mediated drug metabolism measured per mg of protein at 200 uM by HPLC analysis; type: ADME; how it was run: as §3
[24] = target: T1, Methionine-R-sulfoxide reductase B1; assay: Activity of MSRB1 in rat liver ammonium sulfate fraction assessed as enzyme-mediated drug metabolism measured per mg of protein at 200 uM by HPLC analysis; type: ADME; how it was run: as §3
[25] = target: T1, Methionine-R-sulfoxide reductase B1; assay: Drug metabolism in rat liver ammonium sulfate fraction assessed as MSRB1-mediated DABS-Met formation measured per mg of protein at 200 uM by HPLC analysis; type: ADME, tissue-based; how it was run: as §4
[26] = target: T1, Methionine-R-sulfoxide reductase B1; assay: Drug metabolism in rat liver S100 fraction assessed as MSRB1-mediated DABS-Met formation measured per mg of protein at 200 uM by HPLC analysis; type: ADME, tissue-based; how it was run: as §4
[27] = target: T1, Methionine-R-sulfoxide reductase B1; assay: Drug metabolism in rat liver DEAE fraction assessed as MSRB1-mediated DABS-Met formation measured per mg of protein at 200 uM by HPLC analysis; type: ADME, tissue-based
How it was run: (§5)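 Rat liver purification fractions (DEAE, G50 peak) assayed with 200 μM DABS-R-Met(o) in 100 mM Tris pH 7.4, DTT (15 mM) or Trx system (1 mM NADPH, TrxB, TrxA) as reductant, 37°C; acetonitrile stop; DABS-Met resolved on C18 HPLC, absorbance 436 nm; activity per mg protein, expressed as purification factor.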

[28] = target: T1, Methionine-R-sulfoxide reductase B1; assay: Drug metabolism in rat liver G50 fraction assessed as MSRB1-mediated DABS-Met formation measured per mg of protein at 200 uM by HPLC analysis; type: ADME, tissue-based; how it was run: as §5

Chain of Cytochrome P450 1A1 (P00185 whole entry): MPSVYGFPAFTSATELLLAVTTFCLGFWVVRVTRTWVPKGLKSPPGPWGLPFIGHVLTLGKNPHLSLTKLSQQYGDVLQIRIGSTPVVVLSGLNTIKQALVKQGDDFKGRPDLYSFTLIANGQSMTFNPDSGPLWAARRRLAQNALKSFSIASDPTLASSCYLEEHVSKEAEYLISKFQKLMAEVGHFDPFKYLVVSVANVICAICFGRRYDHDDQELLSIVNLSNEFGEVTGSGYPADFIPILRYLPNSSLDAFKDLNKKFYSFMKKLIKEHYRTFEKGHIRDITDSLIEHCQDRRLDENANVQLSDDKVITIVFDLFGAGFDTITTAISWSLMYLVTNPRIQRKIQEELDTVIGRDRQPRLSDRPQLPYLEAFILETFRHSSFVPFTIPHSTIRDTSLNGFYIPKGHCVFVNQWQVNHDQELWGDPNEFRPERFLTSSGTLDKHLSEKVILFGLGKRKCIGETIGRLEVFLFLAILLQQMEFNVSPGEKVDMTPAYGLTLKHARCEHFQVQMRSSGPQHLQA
Chain of Methionine-R-sulfoxide reductase B3 (Q8IXL7 whole entry): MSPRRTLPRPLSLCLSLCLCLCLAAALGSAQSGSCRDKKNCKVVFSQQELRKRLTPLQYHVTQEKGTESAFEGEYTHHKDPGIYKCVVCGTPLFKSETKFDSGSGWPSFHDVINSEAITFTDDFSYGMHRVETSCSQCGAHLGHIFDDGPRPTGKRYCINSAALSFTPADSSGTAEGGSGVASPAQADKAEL
Chain of Methionine-R-sulfoxide reductase B2, mitochondrial (Q9Y3D2 whole entry): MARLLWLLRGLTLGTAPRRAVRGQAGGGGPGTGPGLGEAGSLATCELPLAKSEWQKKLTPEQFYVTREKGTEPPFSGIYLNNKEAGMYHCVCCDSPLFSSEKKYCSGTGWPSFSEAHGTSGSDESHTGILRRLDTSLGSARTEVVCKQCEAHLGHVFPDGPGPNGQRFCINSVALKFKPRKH
Chain of Cytochrome P450 2C19 (P33261 whole entry): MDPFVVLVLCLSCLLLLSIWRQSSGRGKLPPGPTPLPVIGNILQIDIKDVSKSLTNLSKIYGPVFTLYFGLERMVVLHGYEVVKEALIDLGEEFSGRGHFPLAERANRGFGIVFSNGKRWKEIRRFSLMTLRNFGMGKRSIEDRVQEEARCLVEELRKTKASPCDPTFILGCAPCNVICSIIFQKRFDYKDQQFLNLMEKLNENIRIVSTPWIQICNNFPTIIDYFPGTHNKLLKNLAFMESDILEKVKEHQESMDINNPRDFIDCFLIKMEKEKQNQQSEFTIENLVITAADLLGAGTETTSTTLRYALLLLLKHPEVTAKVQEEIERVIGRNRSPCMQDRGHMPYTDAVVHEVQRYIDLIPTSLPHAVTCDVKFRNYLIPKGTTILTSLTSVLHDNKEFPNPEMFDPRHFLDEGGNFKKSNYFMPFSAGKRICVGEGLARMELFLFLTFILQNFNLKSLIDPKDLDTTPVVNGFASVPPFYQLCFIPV
Chain of Cytochrome P450 3A4 (P08684 whole entry): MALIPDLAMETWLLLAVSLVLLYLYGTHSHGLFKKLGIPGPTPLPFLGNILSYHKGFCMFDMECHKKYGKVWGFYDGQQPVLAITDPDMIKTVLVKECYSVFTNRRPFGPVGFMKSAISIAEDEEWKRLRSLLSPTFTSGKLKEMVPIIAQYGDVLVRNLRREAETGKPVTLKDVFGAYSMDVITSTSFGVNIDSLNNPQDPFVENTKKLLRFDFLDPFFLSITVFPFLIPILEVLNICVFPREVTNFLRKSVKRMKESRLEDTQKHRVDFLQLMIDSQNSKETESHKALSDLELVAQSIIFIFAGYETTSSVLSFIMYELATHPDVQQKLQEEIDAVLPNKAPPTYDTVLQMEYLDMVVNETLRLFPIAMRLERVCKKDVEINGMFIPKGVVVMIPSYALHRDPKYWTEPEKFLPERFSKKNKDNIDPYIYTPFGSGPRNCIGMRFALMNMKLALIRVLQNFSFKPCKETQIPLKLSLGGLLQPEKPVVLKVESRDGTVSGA
Chain of Cytochrome P450 2C9 (P11712 whole entry): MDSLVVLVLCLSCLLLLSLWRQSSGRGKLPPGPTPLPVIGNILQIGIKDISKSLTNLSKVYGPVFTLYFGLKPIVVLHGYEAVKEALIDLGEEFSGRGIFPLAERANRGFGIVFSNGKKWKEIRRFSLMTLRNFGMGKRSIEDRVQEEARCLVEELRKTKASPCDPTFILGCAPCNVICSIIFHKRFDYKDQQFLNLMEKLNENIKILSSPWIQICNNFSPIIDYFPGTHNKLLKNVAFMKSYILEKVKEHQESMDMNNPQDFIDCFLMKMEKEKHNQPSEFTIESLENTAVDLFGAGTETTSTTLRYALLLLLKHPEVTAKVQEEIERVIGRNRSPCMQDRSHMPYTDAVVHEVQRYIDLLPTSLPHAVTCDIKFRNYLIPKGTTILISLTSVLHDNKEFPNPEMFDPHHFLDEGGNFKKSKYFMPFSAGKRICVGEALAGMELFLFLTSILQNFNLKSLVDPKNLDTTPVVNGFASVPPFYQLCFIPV
Chain of Cytochrome P450 2B1 (P00176 whole entry): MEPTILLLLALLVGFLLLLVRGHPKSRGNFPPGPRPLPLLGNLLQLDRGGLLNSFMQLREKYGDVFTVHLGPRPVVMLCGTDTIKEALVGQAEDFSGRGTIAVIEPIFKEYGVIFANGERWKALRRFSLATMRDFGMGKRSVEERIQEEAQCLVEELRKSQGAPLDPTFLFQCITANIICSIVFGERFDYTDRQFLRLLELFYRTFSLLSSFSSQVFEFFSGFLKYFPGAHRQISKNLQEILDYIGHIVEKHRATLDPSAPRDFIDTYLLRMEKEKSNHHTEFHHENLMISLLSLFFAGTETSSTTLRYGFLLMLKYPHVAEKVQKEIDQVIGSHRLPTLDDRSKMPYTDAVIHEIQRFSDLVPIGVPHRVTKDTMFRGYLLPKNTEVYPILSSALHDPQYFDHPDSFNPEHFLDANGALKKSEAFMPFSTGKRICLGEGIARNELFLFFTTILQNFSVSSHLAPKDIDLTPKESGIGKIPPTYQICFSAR
Chain of Cytochrome P450 2C8 (P10632 whole entry): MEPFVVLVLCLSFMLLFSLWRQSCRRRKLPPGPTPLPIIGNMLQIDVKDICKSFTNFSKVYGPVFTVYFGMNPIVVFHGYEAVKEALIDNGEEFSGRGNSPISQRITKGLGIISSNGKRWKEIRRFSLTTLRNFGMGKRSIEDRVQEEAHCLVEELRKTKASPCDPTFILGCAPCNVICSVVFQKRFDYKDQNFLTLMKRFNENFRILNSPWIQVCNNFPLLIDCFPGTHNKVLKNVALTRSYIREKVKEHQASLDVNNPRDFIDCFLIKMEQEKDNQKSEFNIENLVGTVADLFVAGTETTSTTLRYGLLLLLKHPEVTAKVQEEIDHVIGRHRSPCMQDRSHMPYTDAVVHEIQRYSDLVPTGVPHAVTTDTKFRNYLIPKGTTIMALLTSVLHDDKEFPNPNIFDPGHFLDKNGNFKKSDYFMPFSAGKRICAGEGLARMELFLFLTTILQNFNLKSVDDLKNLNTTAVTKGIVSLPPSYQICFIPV
Chain of Cytochrome P450 2D6 (P10635 whole entry): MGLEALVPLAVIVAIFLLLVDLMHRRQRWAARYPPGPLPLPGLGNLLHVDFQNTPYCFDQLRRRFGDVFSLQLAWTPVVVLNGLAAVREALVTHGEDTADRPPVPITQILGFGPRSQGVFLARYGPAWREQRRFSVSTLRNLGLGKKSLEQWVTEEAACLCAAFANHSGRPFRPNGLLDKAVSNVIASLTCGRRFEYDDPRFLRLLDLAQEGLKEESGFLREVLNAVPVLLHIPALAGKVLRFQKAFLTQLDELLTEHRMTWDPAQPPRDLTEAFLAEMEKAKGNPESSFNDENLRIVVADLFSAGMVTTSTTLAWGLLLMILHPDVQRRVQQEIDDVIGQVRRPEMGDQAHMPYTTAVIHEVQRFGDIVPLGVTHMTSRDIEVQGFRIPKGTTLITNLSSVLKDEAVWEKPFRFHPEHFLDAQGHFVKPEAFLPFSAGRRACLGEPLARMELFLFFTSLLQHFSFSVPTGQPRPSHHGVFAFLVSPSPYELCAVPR
Chain of Cytochrome P450 3A2 (P05183 whole entry): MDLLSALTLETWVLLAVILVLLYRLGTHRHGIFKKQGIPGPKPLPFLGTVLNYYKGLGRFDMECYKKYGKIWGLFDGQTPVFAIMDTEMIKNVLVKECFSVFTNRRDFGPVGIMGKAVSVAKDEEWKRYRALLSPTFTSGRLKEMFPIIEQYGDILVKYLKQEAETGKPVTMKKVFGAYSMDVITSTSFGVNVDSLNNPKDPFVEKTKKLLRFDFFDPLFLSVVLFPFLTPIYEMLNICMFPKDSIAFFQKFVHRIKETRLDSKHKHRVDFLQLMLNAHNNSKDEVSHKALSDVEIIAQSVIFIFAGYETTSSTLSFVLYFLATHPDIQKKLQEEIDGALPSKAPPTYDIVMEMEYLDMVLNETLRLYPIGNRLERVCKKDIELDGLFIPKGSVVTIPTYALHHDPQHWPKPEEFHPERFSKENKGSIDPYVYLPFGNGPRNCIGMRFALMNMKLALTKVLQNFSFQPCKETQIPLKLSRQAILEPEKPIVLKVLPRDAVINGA
Chain of Cytochrome P450 1A2 (Rattus norvegicus, UniProt P04799) (P04799 whole entry): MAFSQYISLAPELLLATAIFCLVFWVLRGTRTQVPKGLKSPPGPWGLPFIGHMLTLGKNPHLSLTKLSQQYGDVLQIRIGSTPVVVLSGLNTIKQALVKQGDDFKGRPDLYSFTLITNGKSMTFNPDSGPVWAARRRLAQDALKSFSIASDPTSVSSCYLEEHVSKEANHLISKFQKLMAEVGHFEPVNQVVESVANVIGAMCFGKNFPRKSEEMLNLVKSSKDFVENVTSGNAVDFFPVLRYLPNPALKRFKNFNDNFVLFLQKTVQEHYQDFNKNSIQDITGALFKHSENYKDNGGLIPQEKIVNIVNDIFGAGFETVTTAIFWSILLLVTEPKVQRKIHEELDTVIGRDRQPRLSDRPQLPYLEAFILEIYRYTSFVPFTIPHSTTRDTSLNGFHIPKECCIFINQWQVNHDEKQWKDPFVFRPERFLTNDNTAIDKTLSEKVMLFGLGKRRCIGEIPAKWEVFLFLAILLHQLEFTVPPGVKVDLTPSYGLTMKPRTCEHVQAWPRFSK

CC1=C(CC(=O)O)c2cc(F)ccc2/C1=C\c1ccc([S+](C)[O-])cc1 (single isomer, unassigned)
Drug metabolism [1]: metabolite_not_detected
Drug metabolism (Zone of skin [2]): metabolite_detected
Drug metabolism (Cytochrome P450 2B1): metabolite_not_detected
Drug metabolism (Cytochrome P450 2C19): metabolite_not_detected
Drug metabolism [3]: metabolite_detected
Drug metabolism [4]: 1160 nmol/h
Drug metabolism (Cytochrome P450 2C8): metabolite_not_detected
Drug metabolism (Cytochrome P450 1B1): 73 pmol/h
Drug metabolism [5]: metabolite_not_detected
Drug metabolism (Cytochrome P450 2C9): metabolite_not_detected
Activity (MRC5): Active
Drug metabolism (Liver [6]): metabolite_detected
Drug metabolism (Plasma [7]): metabolite_detected
Drug metabolism [8]: 5.6 nmol/h
Drug metabolism [9]: metabolite_not_detected
Drug metabolism (Liver microsome [10]): metabolite_not_detected
Drug metabolism (Plasma [11]): metabolite_detected
Drug metabolism (Cytochrome P450 1A2 [12]): 130 pmol/h
Drug metabolism (Cytochrome P450 1A1): 380 pmol/h
Drug metabolism (Liver microsome [13]): metabolite_detected
Drug metabolism [14]: metabolite_not_detected
Drug metabolism (Cytochrome P450 1A2 [15]): 460 pmol/h
Drug metabolism (Liver [16]): metabolite_detected
Drug metabolism (Cytochrome P450 3A2): metabolite_not_detected
Drug metabolism [17]: 4.2 nmol/h
Drug metabolism (Cytochrome P450 2D6): metabolite_not_detected
Activity (A549): Active
Drug metabolism [18]: metabolite_detected
Drug metabolism (Zone of skin [19]): metabolite_detected
Drug metabolism [20]: 32.6 nmol/h
Drug metabolism (Cytochrome P450 3A4): 47 pmol/h

CSCC[C@H](NS(=O)(=O)c1ccc(/N=N/c2ccc(N(C)C)cc2)cc1)C(=O)O
Drug metabolism [21]: metabolite_detected
Drug metabolism [22]: metabolite_detected
Drug metabolism [23]: metabolite_detected
Drug metabolism [24]: metabolite_detected

CN(C)c1ccc(/N=N/c2ccc(S(=O)(=O)N[C@@H](CC[S@@+](C)[O-])C(=O)O)cc2)cc1
Drug metabolism [25]: metabolite_detected
Drug metabolism [26]: metabolite_detected
Drug metabolism [27]: metabolite_detected
Drug metabolism [28]: metabolite_detected
